PMC6959494 (Egyptian journal of chemistry, 2018)
Converted amounts (≈) assume the structure as drawn. Where two headings read alike, the source gives them in different places.

Assays:
[1] = test system: E. faecalis ATCC 51299 vanB resistant; assay: MIC by microbroth dilution; assay type: cell-based, Enterococcus faecalis
Procedure, shortened: (§1)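 Broth microdilution per international standard ISO […]. The panel covered clinical isolates and NCTC/ATCC control organisms, including resistant phenotypes, and ampicillin was run alongside as comparator.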

[2] = test system: S.enteritidis8204 sensitive; assay: MIC by microbroth dilution; assay type: cell-based, Salmonella enteritidis
Procedure, shortened: as §1

[3] = test system: S. aureus NCTC 12493 mecA resistant; assay: MIC by microbroth dilution; assay type: cell-based
Procedure, shortened: as §1

[4] = test system: E. faecium 16568 sensitive; assay: MIC by microbroth dilution; assay type: cell-based; details: Enterococcus faecium
Procedure, shortened: as §1

[5] = test system: K. pneumoniae 21856 sensitive; assay: MIC by microbroth dilution; assay type: cell-based, Klebsiella pneumoniae
Procedure, shortened: as §1

[6] = test system: S. aureus SH1000 sensitive strain; assay: MIC against S. aureus SH1000 sensitive strain; assay type: cell-based, Staphylococcus aureus; details: for MIC: Staphylococcus aureus, read-out: MIC S. aureus Sensitive SH1000
[7] = test system: S. aureus ATCC 29213 sensitive; assay: MIC by microbroth dilution; assay type: cell-based
Procedure, shortened: as §1

[8] = biological target: S. pneumonia PheRS (Streptococcus pneumoniae, UniProt Q97S36); assay: tRNA aminoacylation scintillation proximity assay, S. pneumonia PheRS; assay type: biochemical
S. pneumonia PheRS, sequence (Q97S36 whole entry): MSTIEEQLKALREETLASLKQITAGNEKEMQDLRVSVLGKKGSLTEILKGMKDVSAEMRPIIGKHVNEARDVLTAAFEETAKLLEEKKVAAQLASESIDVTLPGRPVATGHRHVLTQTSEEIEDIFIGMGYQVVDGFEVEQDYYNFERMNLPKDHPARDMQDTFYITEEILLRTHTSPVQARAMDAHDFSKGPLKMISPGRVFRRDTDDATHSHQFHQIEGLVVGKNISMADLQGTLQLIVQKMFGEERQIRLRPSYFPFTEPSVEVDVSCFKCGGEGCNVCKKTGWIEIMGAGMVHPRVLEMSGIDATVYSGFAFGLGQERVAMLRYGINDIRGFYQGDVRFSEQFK
S. pneumonia PheRS, sequence (Q97S34 whole entry, further chain): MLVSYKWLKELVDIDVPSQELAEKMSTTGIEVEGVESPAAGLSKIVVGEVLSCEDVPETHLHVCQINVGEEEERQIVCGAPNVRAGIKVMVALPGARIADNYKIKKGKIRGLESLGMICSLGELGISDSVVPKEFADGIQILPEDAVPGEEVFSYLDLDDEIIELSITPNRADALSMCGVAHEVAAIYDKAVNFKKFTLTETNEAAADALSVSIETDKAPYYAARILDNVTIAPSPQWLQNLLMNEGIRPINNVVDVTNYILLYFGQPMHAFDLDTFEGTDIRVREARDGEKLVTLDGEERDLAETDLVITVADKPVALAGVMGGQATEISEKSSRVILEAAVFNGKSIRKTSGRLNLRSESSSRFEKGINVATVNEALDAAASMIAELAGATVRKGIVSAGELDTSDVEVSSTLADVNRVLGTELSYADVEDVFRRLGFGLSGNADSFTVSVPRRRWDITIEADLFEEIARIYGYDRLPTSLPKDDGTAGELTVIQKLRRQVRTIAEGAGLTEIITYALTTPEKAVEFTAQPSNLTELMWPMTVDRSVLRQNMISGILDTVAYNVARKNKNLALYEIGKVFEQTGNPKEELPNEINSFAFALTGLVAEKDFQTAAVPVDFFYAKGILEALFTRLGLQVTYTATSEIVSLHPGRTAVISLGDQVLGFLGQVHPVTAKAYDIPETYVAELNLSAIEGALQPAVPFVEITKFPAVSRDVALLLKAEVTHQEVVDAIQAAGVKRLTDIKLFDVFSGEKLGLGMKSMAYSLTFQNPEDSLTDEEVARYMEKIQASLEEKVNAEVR
Procedure, shortened: (§2)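 E. coli tRNA was added and incubated 1 h at 37 °C, then stopped with EDTA. Poly-L-lysine yttrium silicate SPA beads in citric acid were added for 1 h before scintillation counting. DMSO-only controls were included, and IC50 came from a sigmoidal dose-response fit.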

[9] = biological target: P. aeruginosa PheRS (Pseudomonas aeruginosa, UniProt Q9I0A3); assay: tRNA aminoacylation scintillation proximity assay, P. aeruginosa PheRS; assay type: biochemical
P. aeruginosa PheRS, sequence (Q9I0A3 whole entry): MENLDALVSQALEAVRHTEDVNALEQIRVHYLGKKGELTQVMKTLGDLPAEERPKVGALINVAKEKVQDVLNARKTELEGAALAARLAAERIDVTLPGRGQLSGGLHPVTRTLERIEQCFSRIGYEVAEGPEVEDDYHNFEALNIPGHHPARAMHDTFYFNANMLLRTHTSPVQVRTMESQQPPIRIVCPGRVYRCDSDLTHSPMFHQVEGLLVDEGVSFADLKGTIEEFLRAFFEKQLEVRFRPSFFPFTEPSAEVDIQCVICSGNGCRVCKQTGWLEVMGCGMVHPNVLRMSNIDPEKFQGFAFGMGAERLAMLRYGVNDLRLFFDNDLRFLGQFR
P. aeruginosa PheRS, sequence (Q9I0A4 whole entry partner): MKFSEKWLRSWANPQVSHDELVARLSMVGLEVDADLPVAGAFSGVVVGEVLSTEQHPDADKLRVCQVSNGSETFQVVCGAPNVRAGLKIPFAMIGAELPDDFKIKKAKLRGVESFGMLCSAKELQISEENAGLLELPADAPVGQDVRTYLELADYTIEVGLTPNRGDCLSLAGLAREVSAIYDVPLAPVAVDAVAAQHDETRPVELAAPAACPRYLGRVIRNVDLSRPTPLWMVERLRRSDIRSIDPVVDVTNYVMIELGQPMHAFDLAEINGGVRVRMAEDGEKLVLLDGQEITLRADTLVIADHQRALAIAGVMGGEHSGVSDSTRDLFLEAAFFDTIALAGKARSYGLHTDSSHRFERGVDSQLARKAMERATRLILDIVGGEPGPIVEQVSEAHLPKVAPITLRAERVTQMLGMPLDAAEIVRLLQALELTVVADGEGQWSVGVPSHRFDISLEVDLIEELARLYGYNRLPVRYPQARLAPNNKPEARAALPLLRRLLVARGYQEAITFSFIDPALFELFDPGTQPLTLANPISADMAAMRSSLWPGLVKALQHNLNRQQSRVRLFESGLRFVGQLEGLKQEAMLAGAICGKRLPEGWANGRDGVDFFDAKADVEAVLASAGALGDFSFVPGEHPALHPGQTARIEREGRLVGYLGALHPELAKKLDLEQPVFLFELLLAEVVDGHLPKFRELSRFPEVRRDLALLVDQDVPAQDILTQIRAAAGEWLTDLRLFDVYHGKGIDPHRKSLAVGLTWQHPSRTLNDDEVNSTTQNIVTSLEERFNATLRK
Procedure, shortened: as §2

[10] = test system: the tested bacteria (variety of clinically important pathogens); assay: MIC by microbroth dilution, summary in text for the panel of pathogens; assay type: cell-based; details: read-out: MIC, no inhibitory activity
[11] = test system: E. coli ATCC 25922 sensitive; assay: MIC by microbroth dilution; assay type: cell-based
Procedure, shortened: as §1

[12] = test system: E. faecalisATCC 29212 sensitive; assay: MIC by microbroth dilution; assay type: cell-based, Enterococcus faecalis
Procedure, shortened: as §1

[13] = test system: A.baumannii572 sensitive; assay: MIC by microbroth dilution; assay type: cell-based, Acinetobacter baumannii
Procedure, shortened: as §1

[14] = test system: P. mirabilis NCTC 10975 sensitive; assay: MIC by microbroth dilution; assay type: cell-based, Proteus mirabilis
Procedure, shortened: as §1

[15] = test system: E. faecalis NCTC 12201 vanA resistant; assay: MIC by microbroth dilution; assay type: cell-based, Enterococcus faecalis
Procedure, shortened: as §1

[16] = test system: P. aeruginosa ATCC 27853 sensitive; assay: MIC by microbroth dilution; assay type: cell-based, Pseudomonas aeruginosa
Procedure, shortened: as §1

[17] = test system: B.cepacia NCTC 10661 sensitive; assay: MIC by microbroth dilution; assay type: cell-based
Procedure, shortened: as §1

[18] = test system: E. faecalis sensitive and vanA and vanB resistant strains; assay: MIC by microbroth dilution, summary in text for E. faecalis strains; assay type: cell-based; details: Enterococcus faecalis, read-out: moderate inhibitory activity (MIC)
Procedure, shortened: as §1

[19] = Enterococcus faecalis, ATCC51299
[20] = Staphylococcus aureus, NCTC12493
[21] = Staphylococcus aureus, ATCC29213
[22] = Enterococcus faecalis, ATCC29212
[23] = Enterococcus faecalis, NCTC12201
[24] = Pseudomonas aeruginosa, ATCC27853

Compound	MIC [1, 19]	MIC ([2]; Salmonella enterica)	MIC [3, 20]	MIC [4]	MIC ([5]; Klebsiella pneumoniae)	MIC [6]	MIC [7, 21]	IC50 [8]	IC50 [9]	MIC [10]	MIC ([11]; Escherichia coli, ATCC25922)	MIC [12, 22]	MIC ([13]; Acinetobacter baumannii)	MIC ([14]; Proteus mirabilis, NCTC10975)	MIC [15, 23]	MIC [16, 24]	further results
CCCSc1nnc(CCCn2cnc3c(N)ncnc32)n1-c1ccccc1 [17b, 9-(3-(4-Phenyl-5-(propylthio)-4H-1,2,4-triazol-3-yl)propyl)-9H-purin-6-amine]	> 128 mg/L	> 128 mg/L	> 128 mg/L	> 128 mg/L	> 128 mg/L	> 128 mg/L	> 128 mg/L	686 µM	294 µM	≥ 128 mg/L	> 128 mg/L	> 128 mg/L	> 128 mg/L	> 128 mg/L	> 128 mg/L	> 128 mg/L	
O=C(Nc1nnc(CCn2cnc3ccccc32)s1)c1ccc(F)cc1 [11b, N-(5-(2-(1H-benzimidazol-1-yl)ethyl)-1.3.4-thiadiazol-2-yl)-4fluorobenzamide]																	MIC ([1]; E. faecalis ATCC 51299 vanB resistant): 64 mg/L (≈ 174 µM); MIC ([2]; S.enteritidis8204 sensitive): >128 mg/L; MIC ([3]; S. aureus NCTC 12493 mecA resistant): 128 mg/L (≈ 348 µM); MIC ([5]; K. pneumoniae 21856 sensitive): >128 mg/L; MIC S. aureus Sensitive SH1000 ([6]; S. aureus SH1000 sensitive strain): >128 mg/L; MIC ([7]; S. aureus ATCC 29213 sensitive): >128 mg/L; IC50 ([8]; read-out: S. pneumonia PheRS IC50, aminoacylation SPA, 0.2 μM enzyme): 685 µM; IC50 ([9]; read-out: P. aeruginosa PheRS IC50, aminoacylation SPA, 0.08 μM enzyme): 907 µM; MIC ([11]; E. coli ATCC 25922 sensitive): >128 mg/L; MIC ([12]; E. faecalis ATCC 29212 sensitive): 64 mg/L (≈ 174 µM); MIC [17]: >128 mg/L; MIC ([13]; A.baumannii572 sensitive): >128 mg/L; MIC ([14]; P. mirabilis NCTC 10975 sensitive): >128 mg/L; MIC ([15]; E. faecalis NCTC 12201 vanA resistant): 32 mg/L (≈ 87.1 µM); MIC ([16]; P. aeruginosa ATCC 27853 sensitive): >128 mg/L
CCSc1nnc(CCCn2cnc3c(N)ncnc32)n1-c1ccccc1 [17a, 9-(3-(5-(Ethylthio)-4-phenyl-4H-1,2,4-triazol-3-yl)propyl)-9H-purin-6-amine]	64 mg/L (≈ 168 µM)	> 128 mg/L	128 mg/L (≈ 336 µM)		> 128 mg/L	> 128 mg/L	> 128 mg/L	619 µM	199 µM	≥ 128 mg/L	> 128 mg/L	> 128 mg/L	> 128 mg/L	> 128 mg/L	64 mg/L (≈ 168 µM)	> 128 mg/L	MIC [18]: 32 to 64 mg/L (≈ 84.1 to 168 µM)
CCCSc1nnc(CCCn2cnc3ccccc32)n1-c1ccccc1 [16b, 1-(3-(4-Phenyl-5-(propylthio)-4H-1,2,4-triazol-3-yl)propyl)1H-benzimidazole]						> 128 mg/L		390 µM	375 µM								
COc1cc(OC)cc(C(=O)Nc2nnc(CCn3cnc4ccccc43)s2)c1 [11a, N-(5-(2-(1H-benzimidazol-1-yl)ethyl)-1,3,4-thiadiazol-2-yl)-3,5-dimethoxybenzamide]						> 128 mg/L		345 µM	742 µM								
CC1(C)S[C@@H]2[C@H](NC(=O)[C@H](N)c3ccccc3)C(=O)N2[C@H]1C(=O)O [Amp, ampicillin, reference compound]			> 128 mg/L	4 mg/L (≈ 11.4 µM)	> 128 mg/L		4 mg/L (≈ 11.4 µM)						> 128 mg/L	> 128 mg/L	16 mg/L (≈ 45.8 µM)	> 128 mg/L	
CCSc1nnc(CCCn2cnc3ccccc32)n1-c1ccccc1 [16a, 1-(3-(5-(Ethylthio)-4-phenyl-4H-1,2,4-triazol-3-yl)propyl)-1H-benzimidazole]	> 128 mg/L	> 128 mg/L	> 128 mg/L	> 128 mg/L	> 128 mg/L	> 128 mg/L	> 128 mg/L	561 µM	343 µM	≥ 128 mg/L	> 128 mg/L	> 128 mg/L	> 128 mg/L	> 128 mg/L	> 128 mg/L	> 128 mg/L	
